≈ marks a conversion by molar mass, not a printed value.
Key:
[1] = biological target: T1, Transient receptor potential cation channel subfamily V member 1 (Homo sapiens, UniProt Q8NER1); assay: Antagonist activity at human recombinant TRPV1 expressed in human 1321N1 cells assessed as inhibition of capsaicin-induced calcium influx by FLIPR assay; type: functional, cell-based
Summary of the method: (§1)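 Ca2+ influx in 1321N1 cells stably expressing recombinant human or rat TRPV1, grown to confluency, loaded with fluo-4 AM (2 µM in D-PBS) 1–2 h at 23 °C, washed. Compound (11-point half-log range, D-PBS) added at 10 s, capsaicin 3 min later. FLIPR fluorescence read over 240 s; peak increase minus baseline as % of 0.05 µM capsaicin control; four-parameter logistic fit for IC50; mean of ≥2 experiments in triplicate.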

[2] = Ratio of drug level in brain to plasma in po dosed Sprague-Dawley rat; type: ADME, organism-based
Summary of the method: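 Male Sprague–Dawley rats (200–320 g), group-housed with free food and water, fasted 16 h before oral dosing. Compound given po in 10% ethanol, 20% polysorbate-80 and 70% PEG-400. Drug concentrations in brain and plasma were expressed as a [brain]:[plasma] ratio.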

Rattus norvegicus [3] = assay: Analgesic activity against complete Freund's adjuvant-induced thermal hyperalgesia in po dosed Sprague-Dawley rat assessed as paw withdrawal latency; type: functional
Summary of the method: (§2)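 Male Sprague–Dawley rats (200–320 g), food withdrawn 16 h before oral dosing. Right hindpaw injected with 150 µL of 50% CFA in saline. Thermal hyperalgesia measured 48 h later as radiant-heat paw withdrawal on a 30 °C glass surface after 30 min habituation. Vehicle: 10% ethanol, 20% polysorbate-80, 70% PEG-400. Single-dose testing used 30 µmol/kg po, n = 6/group, versus vehicle.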

Rattus norvegicus [4] = assay: Antinociceptive activity against hyperalgesia in po dosed rat Chung neuropathic pain model; type: functional
Rattus norvegicus [5] = assay: Analgesic activity against complete Freund's adjuvant-induced thermal hyperalgesia in Sprague-Dawley rat assessed as paw withdrawal latency at 30 umol/kg, po; type: functional; summary of the method: as §2
[6] = Plasma concentration in po dosed Sprague-Dawley rat after 1 hr; type: ADME, organism-based
[7] = biological target: T1, Transient receptor potential cation channel subfamily V member 1; assay: Antagonist activity at human recombinant TRPV1 expressed in human 1321N1 cells assessed as inhibition of N-arachidonoyl-dopamine-induced calcium influx by FLIPR assay; type: functional, cell-based
Summary of the method: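 FLIPR fluo-4 Ca2+ influx in 1321N1 cells stably expressing human TRPV1, with 3 µM NADA as the stimulus. Compound is added before agonist challenge. Peak fluorescence increase over baseline is fit to a four-parameter logistic curve to give IC50.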

[8] = biological target: T1, Transient receptor potential cation channel subfamily V member 1; assay: Antagonist activity at human recombinant TRPV1 expressed in human 1321N1 cells assessed as inhibition of pH 5.5-induced calcium influx by FLIPR assay; type: functional, cell-based
Summary of the method: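 Fluo-4 FLIPR Ca2+ assay in 1321N1 cells stably expressing human TRPV1, stimulated by low pH (pH 5.5) after compound preincubation. Peak fluorescence rise minus baseline is fit by a four-parameter logistic equation to give IC50.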

[9] = biological target: Transient receptor potential cation channel subfamily V member 1 (Rattus norvegicus, UniProt O35433); assay: Antagonist activity at rat TRPV1 expressed in human 1321N1 cells assessed as inhibition of capsaicin-induced calcium influx by FLIPR assay; type: functional, cell-based; summary of the method: as §1
Rattus norvegicus [10] = species: Rattus norvegicus; assay: Nocifensive activity against capsaicin-induced neuropathic pain in rat; type: functional
Rattus norvegicus [11] = assay: Analgesic activity against complete Freund's adjuvant-induced mechanical allodynia in po dosed Sprague-Dawley rat; type: functional
Rattus norvegicus [12] = species: Rattus norvegicus; assay: Analgesic activity against capsaicin-induced secondary mechanical allodynia in rat; type: functional
Rattus norvegicus [13] = species: Rattus norvegicus; assay: Analgesic activity against monosodium iodoacetate-induced osteoarthritis in rat; type: functional
Rattus norvegicus [14] = species: Rattus norvegicus; assay: Analgesic activity against skin incision-induced acute thermal hyperalgesia in Sprague-Dawley rat; type: functional
Summary of the method: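 Under halothane (2–3%) anesthesia, a left hind paw plantar incision was made aseptically in male Sprague–Dawley rats. Rats recovered 2 h before thermal hyperalgesia testing.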

Rattus norvegicus [15] = species: Rattus norvegicus; assay: Analgesic activity against gamma carrageenan-induced thermal hyperalgesia in Sprague-Dawley rat; type: functional
Summary of the method: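 Male Sprague–Dawley rats (200–320 g) received 100 µL of 1% carrageenan in saline into the right hindpaw plantar surface. Thermal hyperalgesia was tested 2 h later by radiant heat to the plantar surface in Plexiglass cubicles on a 30 °C glass floor, after 30 min habituation.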

[16] = Aqueous solubility of the compound; type: physicochemical; conditions: buffer
[17] = Apparent permeability across human Caco-2 cell membrane; type: ADME, cell-based
[18] = Solubility in PEG-400; type: physicochemical
Summary of the method: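 Solubility was measured in PEG-400 as an organic vehicle.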

[19] = Oral bioavailability in Sprague-Dawley rat; type: ADME, organism-based; conditions: in vivo
[20] = Half-life in po dosed Sprague-Dawley rat; type: ADME, organism-based; conditions: in vivo
[21] = biological target: Voltage-gated inwardly rectifying potassium channel KCNH2 (Homo sapiens, UniProt Q12809); assay: Inhibition of human ERG
Sequence of Voltage-gated inwardly rectifying potassium channel KCNH2 (Q12809 whole entry): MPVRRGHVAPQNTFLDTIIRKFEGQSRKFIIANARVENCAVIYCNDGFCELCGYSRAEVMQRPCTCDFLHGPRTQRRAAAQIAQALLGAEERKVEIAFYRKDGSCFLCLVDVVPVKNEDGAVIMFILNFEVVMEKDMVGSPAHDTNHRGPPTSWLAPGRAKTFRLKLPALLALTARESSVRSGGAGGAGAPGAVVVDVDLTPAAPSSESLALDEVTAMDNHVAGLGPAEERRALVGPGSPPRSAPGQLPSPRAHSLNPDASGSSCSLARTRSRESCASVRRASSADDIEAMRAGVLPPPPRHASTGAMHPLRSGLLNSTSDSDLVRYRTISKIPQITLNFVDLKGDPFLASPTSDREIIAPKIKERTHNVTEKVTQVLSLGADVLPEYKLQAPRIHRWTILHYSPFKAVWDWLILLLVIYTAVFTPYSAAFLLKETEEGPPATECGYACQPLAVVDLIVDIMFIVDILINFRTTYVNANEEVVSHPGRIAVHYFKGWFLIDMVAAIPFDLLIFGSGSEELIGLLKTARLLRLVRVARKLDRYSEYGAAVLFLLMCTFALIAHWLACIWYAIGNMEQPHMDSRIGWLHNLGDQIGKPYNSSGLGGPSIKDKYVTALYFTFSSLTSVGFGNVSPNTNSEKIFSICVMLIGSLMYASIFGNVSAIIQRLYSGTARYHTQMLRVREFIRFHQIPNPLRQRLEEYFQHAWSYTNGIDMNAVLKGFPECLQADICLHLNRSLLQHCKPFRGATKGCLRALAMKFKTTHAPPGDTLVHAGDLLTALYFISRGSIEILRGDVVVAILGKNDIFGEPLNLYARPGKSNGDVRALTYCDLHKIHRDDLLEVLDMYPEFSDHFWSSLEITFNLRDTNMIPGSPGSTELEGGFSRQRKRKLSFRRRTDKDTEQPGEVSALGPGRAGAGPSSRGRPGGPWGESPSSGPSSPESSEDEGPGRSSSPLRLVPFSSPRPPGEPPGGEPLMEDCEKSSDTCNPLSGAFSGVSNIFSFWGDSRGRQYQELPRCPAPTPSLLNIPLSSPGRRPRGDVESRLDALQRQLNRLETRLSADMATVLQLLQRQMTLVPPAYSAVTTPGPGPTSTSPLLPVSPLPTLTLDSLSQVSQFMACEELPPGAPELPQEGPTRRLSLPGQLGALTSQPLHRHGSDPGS

T1 sequence (Q8NER1 whole entry): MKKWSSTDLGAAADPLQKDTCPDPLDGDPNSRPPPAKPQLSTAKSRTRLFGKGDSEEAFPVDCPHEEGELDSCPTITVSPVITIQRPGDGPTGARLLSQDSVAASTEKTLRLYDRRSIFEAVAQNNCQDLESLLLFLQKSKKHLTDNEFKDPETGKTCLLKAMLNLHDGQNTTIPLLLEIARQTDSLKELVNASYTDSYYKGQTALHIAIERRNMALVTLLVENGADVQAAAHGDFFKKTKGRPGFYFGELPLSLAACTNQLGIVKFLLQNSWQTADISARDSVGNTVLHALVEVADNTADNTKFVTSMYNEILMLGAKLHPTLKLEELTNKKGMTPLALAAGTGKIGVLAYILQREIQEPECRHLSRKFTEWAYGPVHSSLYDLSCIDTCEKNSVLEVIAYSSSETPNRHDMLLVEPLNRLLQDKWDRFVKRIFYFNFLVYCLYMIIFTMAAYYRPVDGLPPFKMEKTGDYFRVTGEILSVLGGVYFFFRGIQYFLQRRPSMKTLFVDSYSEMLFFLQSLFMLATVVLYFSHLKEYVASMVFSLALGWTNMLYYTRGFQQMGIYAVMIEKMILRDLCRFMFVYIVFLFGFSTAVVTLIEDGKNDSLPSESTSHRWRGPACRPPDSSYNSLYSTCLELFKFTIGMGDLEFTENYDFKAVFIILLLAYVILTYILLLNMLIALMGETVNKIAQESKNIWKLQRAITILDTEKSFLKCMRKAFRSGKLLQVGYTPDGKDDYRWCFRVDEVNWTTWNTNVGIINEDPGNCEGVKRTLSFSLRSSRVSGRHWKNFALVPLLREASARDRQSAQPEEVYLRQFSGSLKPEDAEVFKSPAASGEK
Sequence of Transient receptor potential cation channel subfamily V member 1 (Rattus norvegicus, UniProt O35433) (O35433 whole entry): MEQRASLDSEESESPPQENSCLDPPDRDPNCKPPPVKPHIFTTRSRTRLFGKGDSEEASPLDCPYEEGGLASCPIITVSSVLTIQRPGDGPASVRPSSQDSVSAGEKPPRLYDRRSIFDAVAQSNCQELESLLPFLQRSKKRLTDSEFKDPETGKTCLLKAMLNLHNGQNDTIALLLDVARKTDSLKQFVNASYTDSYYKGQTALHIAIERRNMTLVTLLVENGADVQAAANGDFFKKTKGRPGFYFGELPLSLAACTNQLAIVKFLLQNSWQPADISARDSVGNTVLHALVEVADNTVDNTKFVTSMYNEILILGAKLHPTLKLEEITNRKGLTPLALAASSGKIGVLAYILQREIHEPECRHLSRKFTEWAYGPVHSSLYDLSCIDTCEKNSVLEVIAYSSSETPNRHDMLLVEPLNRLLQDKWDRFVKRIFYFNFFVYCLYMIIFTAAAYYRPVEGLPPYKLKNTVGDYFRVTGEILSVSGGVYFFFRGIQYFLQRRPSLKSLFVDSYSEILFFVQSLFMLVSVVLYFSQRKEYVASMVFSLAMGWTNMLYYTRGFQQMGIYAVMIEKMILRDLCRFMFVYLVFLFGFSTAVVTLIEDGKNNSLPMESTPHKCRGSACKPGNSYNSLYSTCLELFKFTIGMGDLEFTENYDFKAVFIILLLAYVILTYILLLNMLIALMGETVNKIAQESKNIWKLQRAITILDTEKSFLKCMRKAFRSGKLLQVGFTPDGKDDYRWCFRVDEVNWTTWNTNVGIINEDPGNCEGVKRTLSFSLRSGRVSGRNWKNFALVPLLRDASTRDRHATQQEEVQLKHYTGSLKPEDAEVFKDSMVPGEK

IC50 [1] [nM] | SMILES | Efficacy (Rattus norvegicus [5]) [%] | further results
42 | CC(C)(C)c1ccc(NC(=O)c2ccc(-c3ccccn3)cc2)cc1 |  | 
 | CC(C)(C)c1ccc(NC(=O)N2CCN(c3ncccc3Cl)CC2)cc1 |  | Kp [2]: 5; ED50 (Rattus norvegicus [3]): 8 µmol/kg; ED50 (Rattus norvegicus [4]): 8 µmol/kg
24 | O=C(Nc1ccc(S(=O)(=O)C(F)(F)F)cc1)C1=CCN(c2ncccc2C(F)(F)F)CC1 | 58 | Kp [2]: 1.5; ED50 (Rattus norvegicus [3]): 12 µmol/kg; ED50 (Rattus norvegicus [4]): > 300 µmol/kg; concentration at 1 h [6]: 200 ng/mL; IC50 [7]: 20.2 nM; IC50 [8]: 14 nM; IC50 [9]: 17 nM; ED50 (Rattus norvegicus [10]): 10 µmol/kg; ED50 (Rattus norvegicus [11]): 76 µmol/kg; ED50 (Rattus norvegicus [12]): 40 µmol/kg; ED50 (Rattus norvegicus [13]): 8 µmol/kg; ED50 (Rattus norvegicus [14]): 20 µmol/kg; ED50 (Rattus norvegicus [15]): 25 µmol/kg; solubility [16]: 33 ng/mL (≈ 6.88e-05 mM); Papp [17]: 28.5 ×10⁻⁶ cm/s; solubility [18]: > 100 mg/mL
10 | CC(C)(C)c1ccc(NC(=O)C2=CCN(c3ncccc3Cl)CC2)cc1 |  | 
147 | COc1cccc(NC(=O)c2ccc(-c3ccccc3)cc2)c1 |  | 
78 | O=C(Nc1ccc(Cl)c(F)c1)C1=CCN(c2ncccc2Cl)CC1 |  | 
33 | O=C(Nc1ccc(Cl)cc1)C1=CCN(c2ncccc2Cl)CC1 |  | bioavailability [19]: 16%; half-life [20]: 102 min; Activity [21]: Active
265 | CC(C)(C)c1ccc(NC(=O)C2=CCN(c3ccccc3F)CC2)cc1 |  | 
19 | O=C(Nc1ccc(Cl)cc1)C1=CCN(c2ncccc2C(F)(F)F)CC1 | 40 | 
67 | O=C(Nc1ccc(S(=O)(=O)C(F)(F)F)cc1)C1=CCN(c2ncccc2F)CC1 | 51 | concentration at 1 h [6]: 900 ng/mL
95 | O=C(Nc1ccc(S(=O)(=O)C(F)(F)F)cc1)C1=CCN(c2nccs2)CC1 | 37 | concentration at 1 h [6]: 2100 ng/mL
78 | CC(C)(C)c1ccc(NC(=O)C2=CCN(c3ncccc3C#N)CC2)cc1 |  | 
27 | CC(C)(C)c1ccc(NC(=O)C2=CCN(c3ccccn3)CC2)cc1 |  | 
19 | CC(C)(C)c1ccc(NC(=O)C2=CCN(c3ncccc3F)CC2)cc1 |  | 
14 | CC(C)(C)c1ccc(NC(=O)C2=CCN(c3nccs3)CC2)cc1 |  | 
124 | O=C(Nc1ccc(Cl)c(Cl)c1)C1=CCN(c2ncccc2Cl)CC1 |  | 
2750 | O=C(Nc1ccc(Cl)cc1C(F)(F)F)C1=CCN(c2ncccc2Cl)CC1 |  | 
10 | CC(C)(C)c1ccc(NC(=O)C2=CCN(c3ncccn3)CC2)cc1 |  | 
41 | CC(C)(C#N)c1ccc(NC(=O)C2=CCN(c3ncccc3C(F)(F)F)CC2)cc1 | 25 | 
196 | CC(C)(C)c1ccc(NC(=O)C2CCN(c3ncccc3Cl)CC2)cc1 |  | 
6 | CC(C)(C)c1ccc(NC(=O)C2=CCN(c3ncccc3C(F)(F)F)CC2)cc1 |  | Activity (Rattus norvegicus [5]): 28%
14 | O=C(Nc1cccc2[nH]ncc12)N[C@@H]1CCc2cc(N3CCCCC3)ccc21 |  | Kp [2]: 0.008; ED50 (Rattus norvegicus [3]): 12 µmol/kg; ED50 (Rattus norvegicus [4]): > 300 µmol/kg; IC50 [9]: 30 nM; ED50 (Rattus norvegicus [10]): 10 µmol/kg; ED50 (Rattus norvegicus [11]): 300 µmol/kg; ED50 (Rattus norvegicus [12]): 165 µmol/kg; ED50 (Rattus norvegicus [13]): 280 µmol/kg
44 | O=C(Nc1ccc(S(=O)(=O)C(F)(F)F)cc1)C1=CCN(c2ncccn2)CC1 | 53 | concentration at 1 h [6]: 380 ng/mL
8 | O=C(Nc1ccc(C(F)(F)F)cc1)C1=CCN(c2ncccc2C(F)(F)F)CC1 | 35 | 
41 | O=C(Nc1ccc(S(=O)(=O)C(F)(F)F)cc1)C1=CCN(c2ncccc2Cl)CC1 | 63 | concentration at 1 h [6]: 280 ng/mL
618 | O=C(Nc1ccc(Cl)cc1F)C1=CCN(c2ncccc2Cl)CC1 |  | 
42 | O=C(Nc1ccc(C(F)(F)F)nc1)C1=CCN(c2ncccc2C(F)(F)F)CC1 | 61 | bioavailability [19]: 3%
35 | Cc1cccnc1N1CC=C(C(=O)Nc2ccc(S(=O)(=O)C(F)(F)F)cc2)CC1 | 53 | concentration at 1 h [6]: 960 ng/mL
